Here are results for 19 molecules from ChEMBL document CHEMBL2413020 (Bioorg Med Chem, 2013).

Active and inactive are the calls of the source. The rule behind the calls is not given here.

As usually defined, the inhibition in vivo is the change of the read-out against control, counted positive when it falls. As usually defined, the inhibition is the relative decrease from the control value, in per cent. By IC50 is commonly meant the point on the concentration scale where inhibition reaches its midpoint.

The test system of assay [1] is Rattus norvegicus. Put plainly: Antiinflammatory activity in Wistar albino rat assessed as inhibition of carrageenan-induced paw edema at 50 mg/kg, po administered 30 mins prior to carrageenan challenge measured at 2 hrs by plethysmometric analysis relative to control. Format: functional. In outline:
(§1)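 Groups of six male Wistar albino rats (200–250 g), fasted 12 h before and during the test. Agents given orally at 50 mg/kg; vehicle controls received tween 80 (95:5). After 30 min, 0.1 mL of 1% w/v carrageenan in saline injected subplantar into the left hind paw. Paw volume by plethysmometer at 0 h (within 30 s) and at 1, 2, 3 and 4 h. % edema inhibition from (Vt−V0) vs control; mean SEM, ANOVA.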

For assay [2], the system named is Rattus norvegicus. Put plainly: Antiinflammatory activity in Wistar albino rat assessed as inhibition of carrageenan-induced paw edema at 50 mg/kg, po administered 30 mins prior to carrageenan challenge measured at 1 hr by plethysmometric analysis relative to control. It is filed as functional. The procedure, abridged:
as §1
Background: Carrageenan injected into the paw causes an acute inflammation.

For assay [3], the system named is Rattus norvegicus. The assay is described as follows: Antiinflammatory activity in Wistar albino rat assessed as inhibition of carrageenan-induced paw edema at 50 mg/kg, po administered 30 mins prior to carrageenan challenge measured at 3 hrs by plethysmometric analysis relative to control. Format: functional. The procedure, abridged: as §1
In assay [4] the test system is Rattus norvegicus. Put plainly: Antiinflammatory activity in Wistar albino rat assessed as inhibition of carrageenan-induced paw edema at 50 mg/kg, po administered 30 mins prior to carrageenan challenge measured at 4 hrs by plethysmometric analysis relative to control. It is filed as functional. The procedure, abridged: as §1
Assay [5] concerns the target T1, Prostaglandin G/H synthase 1 (Ovis aries) (UniProt P05979).
T1 sequence (whole entry): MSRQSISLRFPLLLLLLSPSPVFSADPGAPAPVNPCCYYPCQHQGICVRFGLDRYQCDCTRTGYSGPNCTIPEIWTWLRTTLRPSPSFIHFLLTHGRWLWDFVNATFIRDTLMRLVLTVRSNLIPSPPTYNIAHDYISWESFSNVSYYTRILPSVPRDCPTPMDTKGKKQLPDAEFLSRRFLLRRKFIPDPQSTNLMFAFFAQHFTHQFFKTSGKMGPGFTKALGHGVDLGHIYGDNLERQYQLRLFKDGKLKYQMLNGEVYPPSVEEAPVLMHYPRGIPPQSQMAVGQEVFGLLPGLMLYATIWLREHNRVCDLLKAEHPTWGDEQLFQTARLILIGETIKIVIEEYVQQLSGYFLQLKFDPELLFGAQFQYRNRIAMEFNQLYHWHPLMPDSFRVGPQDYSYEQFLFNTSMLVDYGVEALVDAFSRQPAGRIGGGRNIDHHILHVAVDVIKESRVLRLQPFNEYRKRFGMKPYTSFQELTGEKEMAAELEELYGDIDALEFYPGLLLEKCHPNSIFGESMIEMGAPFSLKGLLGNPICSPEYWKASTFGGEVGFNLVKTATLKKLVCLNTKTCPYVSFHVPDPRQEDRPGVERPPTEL
The assay is described as follows: Inhibition of ovine COX1 using arachidonic acid as substrate assessed as production of PGF2alpha at 30 uM preincubated for 10 mins followed by substrate addition measured after 2 mins by EIA in presence of stannous chloride relative to control.

Assay [6] addresses T2, Prostaglandin G/H synthase 1 (Ovis aries, UniProt P05979).
T2 sequence (P05979 whole entry): T1 sequence (whole entry)
The assay is described as follows: Inhibition of ovine COX1 using arachidonic acid as substrate assessed as production of PGF2alpha preincubated for 10 mins followed by substrate addition measured after 2 mins by EIA in presence of stannous chloride. The procedure, abridged:
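Kit-based EIA in 0.1 M Tris-HCl pH 8 with 2 mM phenol. Enzyme and compound preincubated 10 min at 37 °C; arachidonic acid started a 2 min reaction, stopped with 1 M HCl, then stannous chloride 5 min at room temperature. EIA plate incubated 18 h, Ellman's reagent, read at 410 nm.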

Assay [7] deals with Rattus norvegicus. Put plainly: Antiinflammatory activity in Wistar albino rat assessed as inhibition of carrageenan-induced paw edema at 50 mg/kg, ip administered 30 mins prior to carrageenan challenge measured at 1 hr by plethysmometric analysis relative to control. It is filed as functional. The settings on record: route intraperitoneal. In outline: (§2)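 Male Wistar albino rats (200–250 g), food withdrawn 12 h before and during the test, in groups of six. Reference drug given ip; controls received tween 80 (95:5). At 30 min, 0.1 mL of 1% w/v carrageenan in saline injected subplantar into the left hind paw. Plethysmometer paw volume read within 30 s, then at 1–4 h. % inhibition vs control (Vt−V0); mean SEM, ANOVA.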

The subject of assay [8] is Rattus norvegicus. Put plainly: Antiinflammatory activity in Wistar albino rat assessed as inhibition of carrageenan-induced paw edema at 50 mg/kg, ip administered 30 mins prior to carrageenan challenge measured at 4 hrs by plethysmometric analysis relative to control. Format: functional. The settings on record: route intraperitoneal. The procedure, abridged:
as §2

Assay [9] has as its system Rattus norvegicus. The assay is described as follows: Antiinflammatory activity in Wistar albino rat assessed as inhibition of carrageenan-induced paw edema at 50 mg/kg, ip administered 30 mins prior to carrageenan challenge measured at 2 hrs by plethysmometric analysis relative to control. Format: functional. The settings on record: route intraperitoneal. In outline:
as §2

In assay [10] the test system is Rattus norvegicus. Put plainly: Antiinflammatory activity in Wistar albino rat assessed as inhibition of carrageenan-induced paw edema at 50 mg/kg, ip administered 30 mins prior to carrageenan challenge measured at 3 hrs by plethysmometric analysis relative to control. It is filed as functional. The settings on record: route intraperitoneal. In outline:
as §2

For the molecule `NC(=S)c1ccc(-n2nc(C(F)(F)F)cc2-c2ccc3ccccc3c2)cc1`, the inhibition in vivo at 50 mg/kg in the assay on Rattus norvegicus [1] was found to be 72.9%; with Rattus norvegicus [2], 92.9%; with Rattus norvegicus [3], 53.2%; in the assay with Rattus norvegicus [4], 46%.
For `COc1ccc(-c2cc(C(F)(F)F)nn2-c2ccc(C#N)cc2)cc1`, in that order: 85.2%, 44.4%, 69.9% and 54.8%.
Take `NC(=S)c1ccc(-n2nc(C(F)(F)F)cc2-c2cccs2)cc1`: the inhibition in vivo at 50 mg/kg in the assay on Rattus norvegicus [1] came to 73.4%; with Rattus norvegicus [2] it was 85.9%; in the assay on Rattus norvegicus [3], 57.2%; in the assay on Rattus norvegicus [4], 61.5%. In addition, the inhibition in assay [5] was 39.8%.
With `NC(=S)c1ccc(-n2nc(C(F)(F)F)cc2-c2ccc(Br)cc2)cc1`, the inhibition in vivo at 50 mg/kg with Rattus norvegicus [1] came out at 84.9%; in the assay with Rattus norvegicus [2], 54.5%; in the assay with Rattus norvegicus [3] it was 72.8%; in the assay with Rattus norvegicus [4], 60.3%. In assay [5], the inhibition came to 86.1%. In addition, the IC50 in assay [6] was found to be 2350 nM.
As to `N#Cc1ccc(-n2nc(C(F)(F)F)cc2-c2ccco2)cc1`, the inhibition in vivo at 50 mg/kg amounted to 79.1% with Rattus norvegicus [1], 79.8% in the assay on Rattus norvegicus [2], 67.6% in the assay on Rattus norvegicus [3] and 61.6% in the assay with Rattus norvegicus [4]. The inhibition result in assay [5] is “inactive”.
For `Cc1ccc(-c2cc(C(F)(F)F)nn2-c2ccc(C(N)=S)cc2)cc1`, the inhibition in vivo at 50 mg/kg in the assay on Rattus norvegicus [1] was 79.4%; in the assay on Rattus norvegicus [2], 73.7%; in the assay with Rattus norvegicus [3], 60.1%; in the assay on Rattus norvegicus [4] it was 51.7%. In addition, the inhibition in [5] was 44.3%. In addition, the IC50 in assay [6] is above 30000 nM.
Consider `NC(=S)c1ccc(-n2nc(C(F)(F)F)cc2-c2ccccc2)cc1`, for which the inhibition in vivo at 50 mg/kg in the assay on Rattus norvegicus [1] was found to be 74.9%; in the assay with Rattus norvegicus [2] it was 82.8%; in the assay with Rattus norvegicus [3] it was 49.7%; in the assay with Rattus norvegicus [4], 50%. Moreover, the inhibition in assay [5] worked out at 97.9%. For the same molecule, the 50% inhibitory concentration (IC50) in assay [6] worked out at 1420 nM.
As to `NC(=S)c1ccc(-n2nc(C(F)(F)F)cc2-c2ccco2)cc1`, the inhibition in vivo at 50 mg/kg in the assay on Rattus norvegicus [1] came to 77.4%; in the assay with Rattus norvegicus [2], 82.8%; in the assay on Rattus norvegicus [3], 58.4%; in the assay with Rattus norvegicus [4], 59.8%. Besides, the inhibition in [5] is 20.1%. The half-inhibitory concentration (IC50) in assay [6] was above 30000 nM.
In the case of `N#Cc1ccc(-n2nc(C(F)(F)F)cc2-c2cccs2)cc1`, the inhibition in vivo at 50 mg/kg with Rattus norvegicus [1] is 71.4%; in the assay on Rattus norvegicus [2], 81.8%; in the assay on Rattus norvegicus [3], 57.8%; with Rattus norvegicus [4] it was 55.9%. Besides, the inhibition result in assay [5] was “inactive”.
In the case of `COc1ccc2c(c1)c(CC(=O)O)c(C)n2C(=O)c1ccc(Cl)cc1` [INDOMETHACIN], the inhibition in vivo at 50 mg/kg in the assay with Rattus norvegicus [7] is 96%; in the assay with Rattus norvegicus [8] it was 90.2%; with Rattus norvegicus [9] it was 90.3%; with Rattus norvegicus [10], 85%.
Regarding `NC(=S)c1ccc(-n2nc(C(F)(F)F)cc2-c2ccc(Cl)cc2)cc1`, the inhibition in vivo at 50 mg/kg in the assay with Rattus norvegicus [1] stood at 77.4%; in the assay with Rattus norvegicus [2], 89.9%; in the assay on Rattus norvegicus [3] it was 63%; with Rattus norvegicus [4], 61.5%. The inhibition in assay [5] turned out to be 86.9%. Further, the half-inhibitory concentration (IC50) in [6] was determined as 1110 nM.
Consider `N#Cc1ccc(-n2nc(C(F)(F)F)cc2-c2ccc3ccccc3c2)cc1`, for which the inhibition in vivo at 50 mg/kg is 67.8% in the assay with Rattus norvegicus [1], 84.8% with Rattus norvegicus [2], 59.5% with Rattus norvegicus [3] and 48% with Rattus norvegicus [4]. The inhibition in assay [5] stood at 20.7%.
As for `N#Cc1ccc(-n2nc(C(F)(F)F)cc2-c2ccc(Br)cc2)cc1`, the inhibition in vivo at 50 mg/kg with Rattus norvegicus [1] was 88.8%; in the assay on Rattus norvegicus [2], 78.8%; with Rattus norvegicus [3], 83.8%; with Rattus norvegicus [4], 86.4%. In assay [5], the inhibition was found to be 13.4%. The IC50 in [6] is above 30000 nM.
With `COc1ccc(-c2cc(C(F)(F)F)nn2-c2ccc(C(N)=S)cc2)cc1`, the inhibition in vivo at 50 mg/kg with Rattus norvegicus [1] was 77.9%; in the assay on Rattus norvegicus [2], 78.8%; with Rattus norvegicus [3] it was 65.9%; with Rattus norvegicus [4] it was 52.9%.
Take `N#Cc1ccc(-n2nc(C(F)(F)F)cc2-c2ccccc2)cc1`: the inhibition in vivo at 50 mg/kg is 81.1% in the assay on Rattus norvegicus [1], 91.9% with Rattus norvegicus [2], 84.4% in the assay on Rattus norvegicus [3] and 91% with Rattus norvegicus [4]. Also, the inhibition in assay [5] is 97%. Also, the IC50 in [6] was found to be 1110 nM.
`NC(=S)c1ccc(-n2nc(C(F)(F)F)cc2-c2ccc(F)cc2)cc1`: the inhibition in vivo at 50 mg/kg stood at 85.4% with Rattus norvegicus [1], 74.8% in the assay with Rattus norvegicus [2], 71.7% with Rattus norvegicus [3] and 82.8% in the assay on Rattus norvegicus [4]. Besides, the inhibition result in assay [5] is “inactive”. Further, in assay [6], the IC50 was above 30000 nM.
As for `Cc1ccc(-c2cc(C(F)(F)F)nn2-c2ccc(C#N)cc2)cc1`, the inhibition in vivo at 50 mg/kg is 87.2% in the assay with Rattus norvegicus [1], 65.7% in the assay with Rattus norvegicus [2], 82.7% with Rattus norvegicus [3] and 80.2% with Rattus norvegicus [4]. In assay [5], the inhibition result is “inactive”.
For `N#Cc1ccc(-n2nc(C(F)(F)F)cc2-c2ccc(F)cc2)cc1`, in that order: 81.1%, 79.8%, 84.4%, 90.4% and “inactive”.
For `N#Cc1ccc(-n2nc(C(F)(F)F)cc2-c2ccc(Cl)cc2)cc1` the same measures were 76.5%, 26.3%, 67.6%, 65% and “inactive”.
